CDK5 p35 inh: inhibitors of human CDK5/p35 kinase, primary screen, biochemical, single concentration. Cyclin-dependent kinase 5 (Homo sapiens) + Cyclin-dependent kinase 5 activator 1 (Homo …. Recombinant CDK5/p35, ADP-Glo luminescence, 60 min. 0.01% of 330,000 active. inhibition, % at 10 µM;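 active = highest replicate inhibition of at least 50% and at least 75% of replicates reaching 50%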
Target sequence (Q00535 whole entry, looked up): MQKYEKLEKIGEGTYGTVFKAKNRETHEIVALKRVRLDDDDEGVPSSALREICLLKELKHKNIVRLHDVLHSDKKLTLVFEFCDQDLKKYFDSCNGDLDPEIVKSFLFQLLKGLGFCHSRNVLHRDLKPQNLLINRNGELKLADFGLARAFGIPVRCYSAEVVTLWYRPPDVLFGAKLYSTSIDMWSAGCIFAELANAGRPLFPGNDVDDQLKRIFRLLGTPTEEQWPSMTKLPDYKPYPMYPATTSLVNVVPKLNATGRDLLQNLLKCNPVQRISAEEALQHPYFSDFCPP
Target sequence (Q15078 whole entry, looked up): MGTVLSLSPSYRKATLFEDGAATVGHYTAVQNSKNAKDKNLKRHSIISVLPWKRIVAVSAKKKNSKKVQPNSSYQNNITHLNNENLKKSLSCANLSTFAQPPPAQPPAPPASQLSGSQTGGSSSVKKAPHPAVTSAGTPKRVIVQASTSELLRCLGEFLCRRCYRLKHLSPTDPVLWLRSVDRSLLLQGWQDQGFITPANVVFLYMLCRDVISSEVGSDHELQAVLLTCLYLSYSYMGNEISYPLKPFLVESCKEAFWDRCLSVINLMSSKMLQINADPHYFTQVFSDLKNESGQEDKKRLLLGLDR
STK33 inh: inhibitors of purified STK33 kinase, primary screen, biochemical, ADP-Glo luminescence, homogeneous, cell-free. Serine/threonine-protein kinase 33 (Homo sapiens), Q9BYT3. MBP phosphorylation. inhibition, % at 10 µM. 0.073% of 320,000 active. AID 2661, 2010;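 active = inhibition at or above 25%, using the most active replicate where run in duplicate; inactive = inhibition below 25%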
Dyrk1A ADPGlo: rat Dyrk1A kinase inhibitors, primary screen, biochemical, single point, plate reader; Dual specificity tyrosine-phosphorylation-regulated kinase 1A (Rattus norvegicus), Q63470; ADP-Glo luminescence, NFATc1 peptide; inhibition, % at 12.5 µM; 0.43% of 310,000 active; AID 504441, 2011; in the data active = inhibition above about 50%
GSK3 alpha inh: blockers of GSK3A enzyme activity – biochemical, luminescence, cell-free homogeneous, HTS, primary screen | Glycogen synthase kinase-3 alpha (Homo sapiens), P49840 | GSK-3 alpha kinase, ADP-Glo luminescence, 60 min | inhibition, % at 10 µM | 0.1% of 320,000 active;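 active = more than half of replicates show inhibition above 20%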;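 also: GST-tagged GSK-3 alpha with peptide substrate and 25 µM ATP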
GSK3B inh: human GSK3beta kinase inhibitors, primary screen, biochemical, cell-free homogeneous, HTS | Glycogen synthase kinase-3 beta (Homo sapiens), P49841 | GST-GSK3beta kinase, ADP-Glo luminescence, 60 min; hits give low values | activity score (negative = inhibition), % at 10 µM | 0.038% of 300,000 active;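 active = more than half of replicate wells score below -50%, meaning over 50% inhibition versus plate controls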
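Assay system: GST-tagged human GSK3beta kinase, cell-free; Input: 1.6 ng GSK3beta; Medium: Tris/MgCl2 kinase buffer; Timing: 60 min enzyme reaction, room temperature; Signal: ADP-Glo luminescence quantifying ADP generated by kinase; Evaluation: score relative to plate controls; Benchmarks: DMSO neutral wells and GW8510 at 20 µM as positive.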
A number is an active result; . = inactive; / = not tested or not shown. This excerpt belongs to a sample that is enriched for hits.

SMILES	CDK5 p35 inh	STK33 inh	Dyrk1A ADPGlo	GSK3 alpha inh	GSK3B inh
Cc1cccc(N2CCN(CCCNC(=O)c3ccc(NC(=O)C4=CSCCO4)cc3)CC2C)c1 (stereo not drawn)	.	46	.	.	.
CCCCOC(=O)C1=C(C)Nc2ncnn2C1c1cccc(OC)c1OC (stereo not drawn)	.	.	.	85	.
C#CCOCCOCCOCCNc1nc(N2CCN(C(=O)CCCCCCCCCCNC(=O)[C@H]([C@@H](C)CC)n3cc(CCCCN=C(N)N)nn3)CC2)nc(N2CCN(C(=O)CCCCCCCCCCNC(=O)[C@H]([C@@H](C)CC)n3cc(CCCCN=C(N)N)nn3)CC2)n1	/	31	/	.	/
N#C/C(=C/C1=C(N2CCOCC2)C(=C/c2ccc(Cl)cc2)/CC1)C(=O)Nc1ccccc1F	.	/	/	/	/
Cc1ccc(NC(=S)Nc2ccc3cn[nH]c3c2)c(C)c1	.	32	71	.	.
COc1cc(/C=N/n2c(-c3cc(C)[nH]n3)n[nH]c2=S)ccc1O	.	31	.	.	.
Cc1cccc(NC(=O)NCc2cccnc2)c1C	.	.	/	.	.
Nc1cccnc1Oc1ccccc1F	.	.	.	.	.
CN(C)c1cc2c(c(N(C)C)c1)C(=O)c1ccccc1C2=O	.	40	.	.	.
COc1ccc(-c2oc3cc(OC(C)=O)cc(OC(C)=O)c3c(=O)c2OC)cc1	.	/	/	/	/
CCN1CCN(c2c(C=O)c(Cl)nc3ccc(OC)cc23)CC1	.	.	.	82	-55
Cn1cnc([N+](=O)[O-])c1S(=O)(=O)Oc1ccc(Cl)cc1	.	/	.	/	/
NC(=O)CC(NC(=O)c1ccc(Br)cc1)c1ccc(N2CCN(c3ccccn3)CC2)c([N+](=O)[O-])c1 (stereo not drawn)	.	.	.	.	.
CCOC(=O)c1nnn(-c2nonc2N)c1-c1ccccc1Cl	.	.	.	55	.
COc1cc(OC)cc(OC(=O)C2CCN(S(=O)(=O)c3ccc(OC)c(OC)c3)CC2)c1	.	.	.	.	.
CCOC(=O)c1nnn(-c2nonc2N)c1-c1ccc(OC)cc1	.	.	.	58	.
C#CCOCCOCCOCCNc1nc(N2CCN(C(=O)CCCCCCCCCCNC(=O)[C@H]([C@@H](C)CC)n3cc(CCCCCN)nn3)CC2)nc(N2CCN(C(=O)CCCCCCCCCCNC(=O)[C@H](CO)n3cc(CCCCCN)nn3)CC2)n1	.	.	55	.	/
CNc1c(NS(=O)(=O)c2ccc(CC(C)C)cc2)c(=O)oc2ccccc12	.	.	.	.	.
COc1cc(/C=N/n2c(C3CCCCC3)n[nH]c2=S)ccc1O	.	34	.	.	.
O=C(O)CCC1c2cc3c4cc2OC2Oc5cc6c(cc51)C(CCC(=O)O)c1cc5c7cc1OC(O6)c1cc6cc(c1)Oc1cc(cc(C(=O)O)c1)Oc1cc8cc(c1)C(Oc1cc(c(cc1C5CCC(=O)O)C3CCC(=O)O)OC(O4)c1cc(cc(c1)Oc1cc(cc(C(=O)O)c1)O8)Oc1cc(cc(C(=O)O)c1)Oc1cc(cc2c1)Oc1cc(cc(C(=O)O)c1)O6)O7 (stereo not drawn)	/	30	/	.	.
Oc1ccc(/C=N/NC(=S)Nc2cccnc2)cc1	.	.	.	.	.
O=C1CCC(=O)c2ccc3c4c(ccc1c24)CC3	.	/	.	/	/
COc1ccc(C(=O)C(C)OC(=O)c2nc3nccc(C)n3n2)cc1 (stereo not drawn)	.	.	/	.	/
COC(=O)c1nnn(-c2nonc2N)c1CSCCO	.	.	.	67	-74
COc1cccc(-c2onc3ccc(C(=O)/C=C/N(C)C)cc23)c1	.	54	.	.	.
CCOc1ccccc1NC(=O)c1cc(=O)[nH]c2ccc(S(=O)(=O)N3CCOCC3)cc12	.	.	.	.	/
CC(=O)Oc1cc(O)c2c(=O)c(OC(C)=O)c(-c3ccc(OC(C)=O)c(OC(C)=O)c3)oc2c1	.	.	86	.	.
Nc1ccc(N=Nc2ccccc2O)c(N)c1	/	33	/	.	.
Oc1ccc(/C=N/NC(=S)N/N=C/c2ccc(O)cc2)cc1	.	30	.	.	.
Cc1ccc(S(=O)(=O)/N=C2\C=C(NS(=O)(=O)c3ccccc3)C(=O)c3ccccc32)c(C)c1	.	/	.	/	/
